According to publication PMC5050072 (Clinical cancer research : an official journal of the …, 2016):

How the values were obtained:
[1] = system: tumor cells proliferation (Ki-67); test: Ki-67 immunohistochemistry of matched pre- and post-treatment tumor tissue; type: in vivo, human
Procedure, shortened: (§1)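 Tumor sections taken before and after 7 days of daily test compound were immunostained; the last dose was given 2–3 h before resection. NICD used an anti-NICD antibody. At least 1,000 cells counted per marker, with morphometry by image analysis. Ki-67 values were also grouped by patient survival (n=7). Mean±SEM; unpaired Student's t-tests.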

GSC-like CD133+ cells = test: Organotypic tumor explants: FACS analysis of CD133+ cells; type: cell-based, human; conditions: RO4929097 alone; n=5
[2] = system: Notch intracellular domain (NICD); test: NICD immunohistochemistry of tumor cells in matched glioblastoma tissue; type: in vivo, human; conditions: after presurgical 7-day treatment; before 21.9 ± 5.4 %; n=6
Procedure, shortened: as §1

Notch pathway components = type: in vivo, human; conditions: enhancing tissue compared to areas of intact BBB, after 7 days
Procedure, shortened: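 After 7 days of daily test compound (last dose 2–3 h pre-resection), tumor was sampled separately from contrast-enhancing and non-enhancing regions, defined by intraoperative MRI. Notch pathway transcripts were quantified by real-time PCR, normalized to 18S (n=6). Mean±SEM; unpaired Student's t-tests.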

Hes1 = conditions: cited from earlier work
glioblastoma explants [3] = test: Organotypic tumor explants: CellTiter Glo Luminescent Assay; type: cell-based, human; conditions: triple combination RT+temozolomide+RO4929097; n=5
[4] = system: NICD-expressing vascular structures; test: NICD/CD31 immunohistochemistry of tumor blood vessels; type: in vivo, human
[5] = system: tumor blood perfusion and vascular permeability; test: DCE-perfusion MRI before and after 7 days of RO4929097; type: in vivo, human; conditions: after 7 days of RO4929097
Procedure, shortened: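 Dynamic contrast-enhanced perfusion MRI in glioma patients before and after 7 days of daily test compound given before resection. Read-outs were relative fractional plasma volume (Vp) for blood perfusion and volume transfer coefficient between plasma and extravascular extracellular space (K^trans) for vascular permeability. Values given as mean±SEM; significance by unpaired Student's t-test.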

[6] = Plasma pharmacokinetics of RO4929097; type: in vivo, human; conditions: 10, 15, 20 mg, with temozolomide 75mg/m2
Procedure, shortened: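 Daily test compound at 10, 15 or 20 mg, combined with temozolomide 75 mg/m² and 150 mg/m². Plasma levels measured by HPLC-MS/MS. […] Reported as mean ±SD.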

glioblastoma explants [7] = test: Organotypic tumor explants: Ki-67 immunofluorescent staining; type: cell-based, human; conditions: RO4929097 1 µM, 10 days in vitro; n=4
Procedure, shortened: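 Fresh tumor tissue from patients resected on study was grown as 3-D organotypic explants. Established explants were treated with the test compound alone. Proliferation was read by Ki-67 immunofluorescent staining and counting of Ki-67+ nuclei before and after treatment (n=4). Mean±SEM; unpaired Student's t-test.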

[8] = system: Notch gene targets, angiogenesis and mesenchymal genes; test: RNA-Ampliseq gene expression profiling of matched and recurrent tumors; type: in vivo, human
Procedure, shortened: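 RNA sequencing on FFPE tumor tissue. Samples were matched archival pre-treatment tissue and tissue resected after the initial 7 days of daily test compound. A further set was recurrent tumors resected at repeat surgery from patients kept on the test compound (with temozolomide) until the day of surgery (n=7).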

[9] = type: in vivo, human
[10] = Phase I 3+3 dose escalation of RO4929097 with RT and temozolomide: toxicity; type: in vivo, human
[11] = after RO4929097, survival cut-off 14 months
[12] = second surgery after prolonged course (mean 181 days)

SMILES: CC(C)(C(=O)NCC(F)(F)C(F)(F)F)C(=O)N[C@@H]1C(=O)Nc2ccccc2-c2ccccc21 [RO4929097]
- Ki-67, poor survival group ([1]; after 7 days of RO4929097, baseline 15.0 ± 2.3 %): 20.4 ± 2.2%
- Ki-67, favorable survival subgroup ([1]; after 7 days of RO4929097, baseline 37.3 ± 10.7 %): 8.5 ± 3.2%
- Ki-67 proliferation marker after treatment ([1]; after 7 days of RO treatment, before 27.7 ± 7.3 %, n=7): 13.6 ± 3.1%
- proportion of CD133+ cells in explants (GSC-like CD133+ cells): significant decrease
- NICD-positive tumor cells after treatment [2]: 5.1 ± 1.3%
- Hes1 mRNA levels (Notch pathway components): remained unchanged
- mRNA of Notch receptors (Notch 2, 3 and 4) (Notch pathway components): significant upregulation
- mRNA of downstream effector Hes5 (Notch pathway components): suppression
- mRNA of DLL1, DLL3 and Jag2 ligands (Notch pathway components; n=6): significant downregulation
- concentration from which target genes (e.g. Hes1) are reduced dose-dependently (Hes1): ≥ 0.1 µM
- decrease in tumor cell viability compared to control untreated explants (glioblastoma explants [3]): ~60%
- microvascular density ([4]; Pre vs Post vs PostPP): no significant change
- NICD expression on vascular structures, better survival group [4, 11]: 22.5 ± 5.0%
- NICD expression on vascular structures, poor survival group [4, 11]: 43.8 ± 9.0%
- NICD-expressing vascular structures (Post) ([4]; at 7 days of RO4929097, Pre 67.6 ± 5.2 %, percent of total blood vessels): 30.0 ± 9.0%
- NICD-expressing vascular structures (PostPP) ([4]; at recurrence after prolonged treatment, Pre 67.6 ± 5.2 %): 24.2 ± 5.2%
- mean K^trans after treatment ([5]; baseline 0.05± 0.01): 0.03 ± 0.01 min⁻¹
- mean Vp ratio after drug exposure ([5]; baseline 9.34± 2.4, p<0.05, 8 patients): 3.92± 0.9
- mean Cmax and AUC24 for the initial dose [6]: increased as the dose was escalated
- proliferation (Ki-67 quantification) in explants (glioblastoma explants [7]): significant decrease in proliferation
- mesenchymal-associated genes C/EBPB and STAT3 ([8]; after presurgical 7-day RO4929097 treatment phase): downregulated
- expression of primary Notch gene targets Hes5, Hey1 and Hey2 ([8]; mostly recurrence group with prolonged therapy, not statistically significant): trend towards downregulation
- angiogenesis markers PECAM (CD31), angiopoetins and VEGFA ([8]; recurrent tumors under prolonged RO4929097 therapy): upregulation
- tumor drug level, enhancing tissue ([9]; after 7 days of RO4929097, at surgery, disrupted BBB, mean ± SEM): 0.73 ± 0.13 µM
- tumor drug level, non-enhancing tissue ([9]; after 7 days of RO4929097, at surgery, intact BBB, mean ± SEM): 0.33 ± 0.04 µM
- drug level in non-enhancing tumor tissue, specimen M09 ([9]; repeat surgery, prolonged RO4929097 use, single specimen): ~ 1.3 µM
- tumor drug concentration, enhancing areas [9, 12]: 0.77 ± 0.19 µM
- tumor drug concentration, non-enhancing areas [9, 12]: 0.71 ± 0.24 µM
- average tissue drug level, favorable survival group ([9]; tumor tissue, survival cut-off 14 months): 0.15 ± 0.03 µM
- average tissue drug level, poor survival group ([9]; tumor tissue, survival cut-off 14 months, p=0.36 vs favorable): 0.19 ± 0.05 µM
- QTc prolongation [10]: no significant QTc prolongation
- treatment-related deaths [10]: no treatment-related deaths
- recommended phase 2 dose (RP2D) ([10]; daily): 20 mg
